Measured values from the M2OR odorant receptor database.

How the values were obtained:
Conditions in all cases: stereoisomer not certain
OR52I1 (Homo sapiens) = target: T1, OR52I1 (Homo sapiens) (UniProt Q8NGK6)
T1 sequence (whole entry): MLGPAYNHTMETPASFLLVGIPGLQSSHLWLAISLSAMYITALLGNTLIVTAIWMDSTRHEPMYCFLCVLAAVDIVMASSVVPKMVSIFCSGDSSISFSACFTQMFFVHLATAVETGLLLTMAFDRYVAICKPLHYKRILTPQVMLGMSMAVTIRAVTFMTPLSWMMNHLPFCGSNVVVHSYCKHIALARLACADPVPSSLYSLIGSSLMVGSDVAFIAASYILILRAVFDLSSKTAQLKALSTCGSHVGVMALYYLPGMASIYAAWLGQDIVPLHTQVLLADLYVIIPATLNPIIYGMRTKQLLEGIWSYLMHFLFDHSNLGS
Method in brief: (§1)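 Each receptor–molecule pair is labelled responsive or non-responsive (inactive) according to whether the original authors judged the measured signal statistically different from baseline. The data were taken from the main text and supplementary material of published papers and checked for typos and inconsistencies. Assay methods differed by source, with transient luciferase assays in mammalian cell lines being common.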

OR52I2 (Homo sapiens) = target: T2, OR52I2 (Homo sapiens) (UniProt Q8NH67)
T2 sequence (whole entry): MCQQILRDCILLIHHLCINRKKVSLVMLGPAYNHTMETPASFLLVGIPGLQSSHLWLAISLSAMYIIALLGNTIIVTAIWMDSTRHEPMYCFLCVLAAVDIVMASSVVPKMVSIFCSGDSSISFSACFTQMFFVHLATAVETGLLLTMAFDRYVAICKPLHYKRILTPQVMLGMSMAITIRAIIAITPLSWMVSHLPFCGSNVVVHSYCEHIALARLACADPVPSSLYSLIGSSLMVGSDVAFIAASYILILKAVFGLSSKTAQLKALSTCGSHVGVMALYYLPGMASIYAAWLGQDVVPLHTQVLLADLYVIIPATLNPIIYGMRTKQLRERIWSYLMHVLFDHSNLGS
Method in brief: as §1

OR52J3 (Homo sapiens) = OR52J3 (Homo sapiens) (UniProt Q8NH60)
Method in brief: as §1

OR52K1 (Homo sapiens) = target: T3, OR52K1 (Homo sapiens) (UniProt Q8NGK4)
T3 sequence (whole entry): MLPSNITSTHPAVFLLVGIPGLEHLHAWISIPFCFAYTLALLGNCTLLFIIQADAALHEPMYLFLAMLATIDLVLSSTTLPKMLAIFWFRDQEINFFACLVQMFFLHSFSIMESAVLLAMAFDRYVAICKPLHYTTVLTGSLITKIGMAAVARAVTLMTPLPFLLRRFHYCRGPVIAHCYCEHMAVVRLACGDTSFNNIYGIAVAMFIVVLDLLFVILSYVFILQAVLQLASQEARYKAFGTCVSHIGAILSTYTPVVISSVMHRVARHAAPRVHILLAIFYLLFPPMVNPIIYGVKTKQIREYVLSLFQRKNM
Method in brief: as §1

OR52K2 (Homo sapiens) = target: T4, OR52K2 (Homo sapiens) (UniProt Q8NGK3)
T4 sequence (whole entry): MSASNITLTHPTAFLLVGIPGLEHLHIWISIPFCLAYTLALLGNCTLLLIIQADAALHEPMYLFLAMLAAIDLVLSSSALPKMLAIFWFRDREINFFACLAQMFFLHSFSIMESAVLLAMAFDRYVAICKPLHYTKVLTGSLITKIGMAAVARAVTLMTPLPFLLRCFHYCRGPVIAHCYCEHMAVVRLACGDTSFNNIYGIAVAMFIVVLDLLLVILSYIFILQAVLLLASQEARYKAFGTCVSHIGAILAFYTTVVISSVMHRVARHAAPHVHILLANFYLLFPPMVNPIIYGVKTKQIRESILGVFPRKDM
Method in brief: as §1

OR52L1 (Homo sapiens) = target: T5, OR52L1 (Homo sapiens) (UniProt Q8NGH7)
T5 sequence (whole entry): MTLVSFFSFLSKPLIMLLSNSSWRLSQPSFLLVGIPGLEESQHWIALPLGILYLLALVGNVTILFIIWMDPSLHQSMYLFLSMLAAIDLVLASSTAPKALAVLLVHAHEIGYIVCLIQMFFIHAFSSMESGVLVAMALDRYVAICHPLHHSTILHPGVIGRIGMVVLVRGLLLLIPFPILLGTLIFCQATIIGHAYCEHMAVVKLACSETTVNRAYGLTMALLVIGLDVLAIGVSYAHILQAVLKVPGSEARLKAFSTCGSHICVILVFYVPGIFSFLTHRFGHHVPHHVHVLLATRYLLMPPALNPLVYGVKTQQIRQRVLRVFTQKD
Method in brief: as §1

OR52M1 (Homo sapiens) = target: T6, OR52M1 (Homo sapiens) (UniProt Q8NGK5)
T6 sequence (whole entry): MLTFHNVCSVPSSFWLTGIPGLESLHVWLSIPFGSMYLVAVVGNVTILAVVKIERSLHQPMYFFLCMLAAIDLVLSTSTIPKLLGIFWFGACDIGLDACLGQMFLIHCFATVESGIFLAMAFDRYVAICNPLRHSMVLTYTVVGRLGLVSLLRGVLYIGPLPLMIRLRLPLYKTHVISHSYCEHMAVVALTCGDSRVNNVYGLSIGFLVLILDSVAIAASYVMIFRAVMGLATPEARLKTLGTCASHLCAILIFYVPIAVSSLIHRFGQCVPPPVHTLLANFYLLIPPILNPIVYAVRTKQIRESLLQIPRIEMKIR
Method in brief: as §1

OR52N1 (Homo sapiens) = target: T7, OR52N1 (Homo sapiens) (UniProt Q8NH53)
T7 sequence (whole entry): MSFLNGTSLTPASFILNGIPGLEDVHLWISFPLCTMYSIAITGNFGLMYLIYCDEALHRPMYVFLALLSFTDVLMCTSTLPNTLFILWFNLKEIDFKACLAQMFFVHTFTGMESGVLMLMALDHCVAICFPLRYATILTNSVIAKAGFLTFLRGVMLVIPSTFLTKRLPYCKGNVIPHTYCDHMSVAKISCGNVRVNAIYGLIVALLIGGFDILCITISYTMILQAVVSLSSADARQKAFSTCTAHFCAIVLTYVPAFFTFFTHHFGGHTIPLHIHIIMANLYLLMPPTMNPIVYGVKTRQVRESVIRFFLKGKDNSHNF
Method in brief: as §1

OR52N2 (Homo sapiens) = target: T8, OR52N2 (Homo sapiens) (UniProt Q8NGI0)
T8 sequence (whole entry): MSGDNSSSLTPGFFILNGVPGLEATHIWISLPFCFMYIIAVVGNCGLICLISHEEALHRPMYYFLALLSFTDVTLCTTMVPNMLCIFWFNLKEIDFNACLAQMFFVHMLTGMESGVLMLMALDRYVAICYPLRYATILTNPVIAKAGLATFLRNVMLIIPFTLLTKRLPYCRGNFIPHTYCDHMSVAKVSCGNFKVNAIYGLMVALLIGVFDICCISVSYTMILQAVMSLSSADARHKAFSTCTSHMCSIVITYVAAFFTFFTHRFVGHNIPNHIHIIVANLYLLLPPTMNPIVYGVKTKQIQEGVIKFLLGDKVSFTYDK
Method in brief: as §1

OR52N4 (Homo sapiens) = target: T9, OR52N4 (Homo sapiens) (UniProt Q8NGI2)
T9 sequence (whole entry): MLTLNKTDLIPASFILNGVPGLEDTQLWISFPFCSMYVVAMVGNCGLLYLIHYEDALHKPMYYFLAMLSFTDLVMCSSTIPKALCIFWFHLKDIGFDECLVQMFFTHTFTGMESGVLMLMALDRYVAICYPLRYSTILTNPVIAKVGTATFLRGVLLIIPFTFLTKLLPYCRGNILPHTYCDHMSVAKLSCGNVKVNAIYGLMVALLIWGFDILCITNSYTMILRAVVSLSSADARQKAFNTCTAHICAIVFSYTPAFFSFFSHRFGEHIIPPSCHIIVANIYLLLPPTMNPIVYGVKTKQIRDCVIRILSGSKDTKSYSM
Method in brief: as §1

OR52N5 (Homo sapiens) = target: T10, OR52N5 (Homo sapiens) (UniProt Q8NH56)
T10 sequence (whole entry): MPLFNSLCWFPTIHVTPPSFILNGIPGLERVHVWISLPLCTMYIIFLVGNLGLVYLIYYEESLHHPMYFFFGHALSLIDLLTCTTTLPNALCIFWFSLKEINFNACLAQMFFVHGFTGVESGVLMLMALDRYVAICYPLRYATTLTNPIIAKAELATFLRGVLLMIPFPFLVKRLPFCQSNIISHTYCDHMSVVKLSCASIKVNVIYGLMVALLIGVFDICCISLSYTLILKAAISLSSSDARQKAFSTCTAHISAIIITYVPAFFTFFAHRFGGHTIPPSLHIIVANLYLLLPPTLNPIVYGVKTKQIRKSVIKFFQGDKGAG
Method in brief: as §1

OR52R1 (Homo sapiens) = target: T11, OR52R1 (Homo sapiens) (UniProt Q8NGF1)
T11 sequence (whole entry): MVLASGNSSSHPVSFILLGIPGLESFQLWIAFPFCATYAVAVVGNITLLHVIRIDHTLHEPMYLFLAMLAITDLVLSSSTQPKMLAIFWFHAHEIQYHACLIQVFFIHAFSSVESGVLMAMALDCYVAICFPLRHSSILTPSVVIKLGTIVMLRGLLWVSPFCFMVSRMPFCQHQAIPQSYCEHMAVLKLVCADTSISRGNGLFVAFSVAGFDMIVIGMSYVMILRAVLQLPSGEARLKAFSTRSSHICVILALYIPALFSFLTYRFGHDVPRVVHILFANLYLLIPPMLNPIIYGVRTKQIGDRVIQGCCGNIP
Method in brief: as §1

OR52W1 (Homo sapiens) = target: T12, OR52W1 (Homo sapiens) (UniProt Q6IF63)
T12 sequence (whole entry): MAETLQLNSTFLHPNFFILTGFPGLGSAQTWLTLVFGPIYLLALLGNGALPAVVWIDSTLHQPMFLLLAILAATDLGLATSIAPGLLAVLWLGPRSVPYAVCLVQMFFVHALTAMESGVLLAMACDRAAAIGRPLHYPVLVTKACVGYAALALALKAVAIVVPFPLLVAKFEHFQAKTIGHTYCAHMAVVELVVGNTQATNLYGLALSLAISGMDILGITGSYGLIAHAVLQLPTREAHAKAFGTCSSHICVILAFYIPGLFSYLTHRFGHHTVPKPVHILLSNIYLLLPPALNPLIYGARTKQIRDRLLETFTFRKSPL
Method in brief: as §1

OR56A1 (Homo sapiens) = target: T13, OR56A1 (Homo sapiens) (UniProt Q8NGH5)
T13 sequence (whole entry): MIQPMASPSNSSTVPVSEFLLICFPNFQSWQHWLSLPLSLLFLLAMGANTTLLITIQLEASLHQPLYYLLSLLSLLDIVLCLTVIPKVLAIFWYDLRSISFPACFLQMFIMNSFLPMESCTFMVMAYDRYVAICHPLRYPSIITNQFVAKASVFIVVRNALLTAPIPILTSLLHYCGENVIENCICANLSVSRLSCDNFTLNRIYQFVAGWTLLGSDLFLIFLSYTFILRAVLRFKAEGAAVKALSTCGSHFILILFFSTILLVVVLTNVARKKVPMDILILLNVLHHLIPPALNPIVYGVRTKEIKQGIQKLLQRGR
Method in brief: as §1

OR56A3 (Homo sapiens) = target: T14, OR56A3 (Homo sapiens) (UniProt Q8NH54)
T14 sequence (whole entry): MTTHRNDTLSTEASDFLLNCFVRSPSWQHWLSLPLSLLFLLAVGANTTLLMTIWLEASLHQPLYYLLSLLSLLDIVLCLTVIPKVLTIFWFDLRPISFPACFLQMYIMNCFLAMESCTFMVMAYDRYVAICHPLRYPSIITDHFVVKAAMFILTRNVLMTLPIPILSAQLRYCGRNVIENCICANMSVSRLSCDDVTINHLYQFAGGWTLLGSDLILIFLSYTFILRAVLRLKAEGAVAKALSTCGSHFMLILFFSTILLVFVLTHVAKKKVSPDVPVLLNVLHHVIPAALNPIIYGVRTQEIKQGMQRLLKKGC
Method in brief: as §1

OR56A5 (Homo sapiens) = target: T15, OR56A5 (Homo sapiens) (UniProt P0C7T3)
T15 sequence (whole entry): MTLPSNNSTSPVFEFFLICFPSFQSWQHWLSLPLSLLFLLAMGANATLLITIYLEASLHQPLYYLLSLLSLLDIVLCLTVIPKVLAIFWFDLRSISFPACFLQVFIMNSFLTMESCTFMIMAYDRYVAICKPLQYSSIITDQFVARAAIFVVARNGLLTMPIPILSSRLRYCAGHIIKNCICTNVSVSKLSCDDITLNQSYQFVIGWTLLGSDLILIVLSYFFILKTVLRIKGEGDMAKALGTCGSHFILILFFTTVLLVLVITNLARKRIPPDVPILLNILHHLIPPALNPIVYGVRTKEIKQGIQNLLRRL
Method in brief: as §1

OR56B1 (Homo sapiens) = target: T16, OR56B1 (Homo sapiens) (UniProt Q8NGI3)
T16 sequence (whole entry): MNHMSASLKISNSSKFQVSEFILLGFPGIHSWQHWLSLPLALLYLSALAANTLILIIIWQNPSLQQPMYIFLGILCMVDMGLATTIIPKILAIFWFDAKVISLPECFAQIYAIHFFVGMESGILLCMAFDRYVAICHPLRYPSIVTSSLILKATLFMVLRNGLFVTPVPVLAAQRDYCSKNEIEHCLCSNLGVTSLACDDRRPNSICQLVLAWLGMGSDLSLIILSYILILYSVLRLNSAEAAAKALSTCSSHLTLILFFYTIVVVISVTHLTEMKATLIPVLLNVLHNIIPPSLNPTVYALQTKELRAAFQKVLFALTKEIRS
Method in brief: as §1

Measured: odorant receptor agonist call

Chain of OR52J3 (Homo sapiens) (Q8NH60 whole entry): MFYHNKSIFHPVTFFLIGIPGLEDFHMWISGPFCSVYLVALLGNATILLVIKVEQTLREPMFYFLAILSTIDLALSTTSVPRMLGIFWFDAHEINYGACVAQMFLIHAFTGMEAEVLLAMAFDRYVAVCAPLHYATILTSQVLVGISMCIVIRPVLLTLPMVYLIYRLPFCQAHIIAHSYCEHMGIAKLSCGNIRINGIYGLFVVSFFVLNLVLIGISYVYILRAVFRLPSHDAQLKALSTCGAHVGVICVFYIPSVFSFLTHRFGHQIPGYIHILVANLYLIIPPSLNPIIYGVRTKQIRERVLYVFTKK

CC1=C(O)C(=O)OC1C (configuration not stated)
inactive: all assays above
